Screening results from PubChem.
Casp6 inh = blocks human caspase-6 cleavage activity; purified caspase-6, Z-VEID-R110 cleavage fluorescence; inhibition, % at 12.5 µM; hit rate 0.53% among 350,000; AID 686996;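 active means mean inhibition across replicates at least about 35%, with every replicate also reaching that limit, limit read from the data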
NSD2 inh = blocks human histone methyltransferase NSD2; O96028; NSD2 peptide methylation, AlphaScreen, 120 min; inhibition, % at 12.5 µM; hit rate 0.54% among 310,000; in the data active means inhibition above about 50%
SIRT5 inh = blocks human SIRT5 desuccinylation of peptide; hit rate 1.1% among 330,000; Purified SirT5, succinyl-peptide AMC, trypsin-coupled fluorescence; inhibition, % at 15 µM; in the data active means inhibition above about 15%
Target sequence (Q9NXA8 whole entry, looked up): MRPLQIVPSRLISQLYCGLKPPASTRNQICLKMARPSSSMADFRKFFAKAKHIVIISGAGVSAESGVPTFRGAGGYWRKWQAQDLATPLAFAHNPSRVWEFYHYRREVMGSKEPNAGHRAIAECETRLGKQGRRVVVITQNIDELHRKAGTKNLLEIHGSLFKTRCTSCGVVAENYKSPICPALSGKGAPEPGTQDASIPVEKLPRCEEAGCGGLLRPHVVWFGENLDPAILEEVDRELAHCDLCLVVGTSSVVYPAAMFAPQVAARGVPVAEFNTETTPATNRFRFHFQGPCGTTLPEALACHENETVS
UCH37 DUB inh = blocks the human deubiquitinase UCH37; inhibition, % (concentration not given with the values); hit rate 0.33% among 330,000; purified proteasome/UCH37, Ub-AMC cleavage fluorescence; Q9Y5K5; AID 588478;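 active means mean inhibition over replicate wells above about 20%, limit read from the data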
Target sequence (Q9Y5K5 whole entry, looked up): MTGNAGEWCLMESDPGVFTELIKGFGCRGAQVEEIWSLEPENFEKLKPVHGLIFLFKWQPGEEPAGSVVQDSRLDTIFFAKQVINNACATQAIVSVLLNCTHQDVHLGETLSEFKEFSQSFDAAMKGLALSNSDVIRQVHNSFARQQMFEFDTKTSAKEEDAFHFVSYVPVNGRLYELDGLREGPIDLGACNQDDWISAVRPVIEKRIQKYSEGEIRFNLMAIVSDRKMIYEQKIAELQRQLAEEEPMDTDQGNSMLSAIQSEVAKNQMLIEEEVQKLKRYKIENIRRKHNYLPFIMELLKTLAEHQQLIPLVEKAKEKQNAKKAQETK
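Reagent: Ub-AMC substrate; assay system: Proteasome-associated human UCH37 deubiquitinase; controls: no-proteasome and no-compound wells; read-out: % inhibition of Ub-AMC cleavage fluorescence; timing: 30 min preincubation with enzyme, 25 min cleavage at room temperature; signal: AMC fluorescence from Ub-AMC cleavage, excitation 355 nm, emission 460 nm; buffer or medium: Tris-HCl pH 7.4 plus ovalbumin, ATP-MgCl2, DTT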
FGF22 binding = binders of recombinant human FGF22 by thermal shift; SYPRO orange fluorescence; percent of sucrose octasulfate shift, DMSO zero; activity (Tm shift, normalised), % at 9.99 µM; hit rate 1.5% among 340,000;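 active means mean Tm shift, scaled 0 neutral to 100 positive control, at about 1.3% or above, every replicate too, limit read from the data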
Hits are given with their value; . = inactive; / = no result shown; ! = not confirmed by another sample. This is a sample that favours compounds with a hit; in the whole collection about 2.6% have one here.

SMILES	Casp6 inh	NSD2 inh	SIRT5 inh	UCH37 DUB inh	FGF22 binding
CC(=O)N1N=C(c2cccc(NS(C)(=O)=O)c2)CC1c1cccs1 (configuration not stated)	.	/	23	.	.
CS(=O)(=O)c1ccc2nc(NC(=O)CCN3C(=O)c4ccccc4C3=O)sc2c1	.	.	.	.	43
CCOC(=O)/C(C#N)=C/C=C1\C=Cc2ccccc2N1CC	.	.	.	.	.
O=C(O)c1ccccc1-c1c2cc(I)c(=O)c(I)c-2oc2c(I)c(O)c(I)cc12	.	/	29	.	.
Cc1ccc(-c2cnc3c(c2)C(=O)N([C@H](C)CO)C[C@H](C)[C@@H](CN(C)Cc2ccccc2F)O3)cc1	.	/	12.9!	/	.
COc1ccccc1NC(=O)N[C@H]1CC[C@@H](CCNS(=O)(=O)c2ccc(F)cc2)O[C@@H]1CO	.	/	19.5	/	.
C[C@@H]1CCCCO[C@@H](CN(C)C(=O)Nc2ccc(C(F)(F)F)cc2)[C@H](C)CN([C@@H](C)CO)C(=O)c2cc(NS(=O)(=O)c3ccc(Cl)cc3)ccc2O1	.	/	19.2	/	.
C[C@H]1CN([C@@H](C)CO)C(=O)Cc2cc(NS(=O)(=O)c3cccs3)ccc2O[C@@H]1CN(C)CC1CCCCC1	.	/	.	/	.
COc1ccc(OC(C)C(=O)Nc2cccc([N+](=O)[O-])c2)cc1 (configuration not stated)	/	.	/	.	/
C[C@@H]1CCCCO[C@@H](CN(C)Cc2ccccc2)[C@H](C)CN([C@@H](C)CO)C(=O)c2cc(NC(=O)Nc3ccc(C(F)(F)F)cc3)ccc2O1	.	/	.	/	.
COc1ccc(S(=O)(=O)N(C)C[C@@H]2Oc3cc(C#CC4CCCC4)ccc3S(=O)(=O)N([C@@H](C)CO)C[C@H]2C)cc1	.	/	15.6	/	.
CCCN1[C@@H]2Cn3c(ccc(-c4ccc(F)cc4)c3=O)[C@H]1[C@@H](C(=O)NCCOC)[C@@H]2CO	.	/	.	/	.
O=C1CN(S(=O)(=O)Cc2ccccc2)C[C@H]2[C@@H](c3ccc(C#CCC4CCCC4)cc3)[C@@H](CO)N12	.	/	16	/	/
OC[C@@H]1Nc2ccc(C#Cc3cccc(F)c3)cc2[C@@H]2NCC[C@H]12	.	/	.	/	/
COCCNc1c([N+](=O)[O-])c(=O)n(-c2ccccc2)c2ccccc12	/	.	/	.	/
C=CCN1C(=O)C(CC(=O)Nc2ccccc2)N(Cc2ccccn2)C1=S (configuration not stated)	.	/	.	.	44
Nc1n[nH]c2ccccc12	.	.	.	.	.
O=C1CN(S(=O)(=O)Cc2ccccc2)C[C@@H]2[C@@H](c3ccc(C#CCC4CCCC4)cc3)[C@@H](CO)N12	.	/	.	/	/
O=C(Nc1ccc(F)cc1)N1CCN(c2ncccn2)CC1	.	.	.	.	43.1
Cc1cc(OC(=O)c2c(C)cc(OC(=O)c3c(C)cc(O)cc3O)cc2O)cc(O)c1C(=O)O	.	/	.	.	1.9
CCOC(=O)c1c(C)c(C(=O)NCc2ccc(OC)cc2)c(C)n1C	47.6	.	.	.	.
Cc1ccc(OCC(=O)NN=Cc2cccn2C)cc1	/	/	/	.	/
CN1c2ccc(C3=CCCCC3)cc2[C@@H]2[C@@H](CCN2C(=O)NC2CCCCC2)[C@H]1CO	/	/	/	/	.
CCCCCCCC=NNc1nnc(Cc2ccccc2)c(=O)[nH]1	/	/	/	.	/
O=C(Nc1ccc(Cl)cc1)N1CCN(c2ncccn2)CC1	.	.	.	.	.
SMILES	Casp6 inh	NSD2 inh	SIRT5 inh	UCH37 DUB inh	FGF22 binding
O=C(c1ccc([N+](=O)[O-])cc1)N1CCSC1c1ccc(Br)cc1 (configuration not stated)	.	.	.	.	.
CCCC(NC(=O)C(C)NC(=O)CON=C1C=C2CCC3C4CCC(C(C)=O)[C@@]4(C)CCC3[C@@]2(C)CC1)C(=O)O (some centres not stated)	/	/	/	.	/
C/C=C/c1ccc([C@@H]2[C@@H](CN(CC)C(=O)CC)N(S(C)(=O)=O)[C@H]2CO)cc1	/	/	.	/	.
C[C@@H]1CN([C@@H](C)CO)C(=O)c2cc(C3=CCCC3)cnc2O[C@@H]1CN(C)C(=O)c1ccc(F)cc1	.	/	.	/	.
CC(C)(C)OC(=O)[C@H](Cc1ccccc1)NC(=O)c1nc[nH]c1C(=O)NCc1ccccc1	.	/	.	.	.
Cc1cccc(N2CCN(C(=S)c3ccccc3)CC2)c1	.	.	.	.	44.1
C[C@@H]1CN([C@H](C)CO)C(=O)c2c(c3ccccc3n2C)-c2ccccc2CO[C@H]1CN(C)S(=O)(=O)c1ccsc1	.	/	.	/	.
CCOc1ccc(C(=O)CCC(=O)Nc2ncccc2O)cc1	.	.	.	.	.
O=C(O)c1cc2nc3c(c(C(F)(F)F)n2n1)CCCC3	.	.	.	.	43.4
CCN(CC)c1ccc(S(=O)(=O)N2CCOCC2)cc1NC(=O)CNCc1ccccc1	.	.	.	/	.
O=C(O)c1ccc(Cn2c(SCc3cc(=O)n4cc(Br)ccc4n3)nc3ccsc3c2=O)cc1	.	.	.	.	43.4
Cc1ccc(S(=O)(=O)N2[C@@H](c3ccc(C#N)cc3)C(C(=O)O)=C[C@H]2CC2CCCC2)cc1	.	/	.	.	1.4
CC(C)(C)OC(=O)NCCCCCc1cn([C@@H](CO)C(=O)NCCCCCCCCCCC(=O)N2CCN(C(=O)OC(C)(C)C)CC2)nn1	.	/	.	.	1.3
COc1ccc(C(=O)Nc2nnc(CC(=O)N/N=C/c3ccc(O)cc3O)s2)cc1	.	.	17	/	.
CC(C)(C)OC(=O)N[C@@H](Cc1c[nH]c2ccccc12)c1nnc(SCC(N)=O)o1	/	.	/	.	/
Cc1cc2nc(C(C)(C)C)cc(N)n2n1	.	.	.	/	.
O=C(O)c1cc(N2CCCCC2)nc2ccccc12	.	.	/	.	43
CCCCCCCCN1C(=O)[C@H](CC(=O)NCCC(C)C)C[C@@]2(C(=O)OCC)CCCC=C12	.	/	20.9	/	.
COC(=O)c1c(C)cc(O)cc1O	.	/	.	.	.
c1ccc(N=C2SCCCS2)cc1	.	.	/	/	43
O=C(Cc1ccncc1)NCC[C@@H]1CC[C@@H](NC(=O)C2CCOCC2)[C@@H](CO)O1	.	/	.	/	.
CCCCN(C(=O)c1cccc(-n2cccc2)c1)c1c(N)n(CCCC)c(=O)[nH]c1=O	43	.	.	.	.
O=S1(=O)Cc2cc3ccccc3cc2C1	.	.	.	.	43
ClCC1CSC(=NC23CC4CC(CC(C4)C2)C3)O1 (configuration not stated)	.	.	17	.	.
CC(C)N(C(=O)[C@H]1C[C@H](CC(=O)NCc2cccc(C(F)(F)F)c2)C(=O)N2CCc3c([nH]c4cc(CCC(=O)N(C)C)ccc34)[C@]12C)C(C)C	.	/	24	.	.
COc1ccc2cc(CN(CC3CCCO3)C(=S)NCc3ccco3)c(=O)[nH]c2c1 (configuration not stated)	.	.	.	.	43
O=C(C[C@H]1CC[C@@H]2[C@H](COC[C@@H](O)CN2C(=O)c2ccccc2F)O1)NCc1ccccc1	.	/	.	/	/
O=C(NN=Cc1ccncc1)c1cc2ccccc2cc1O	/	/	/	.	/
C/C(=N\NC(=O)CSc1nc2ccccc2[nH]1)c1ccncc1	.	.	.	/	43
